From the RNAGym collection of RNA variant scans (doi:10.1126/science.aae0568)
This sample holds only a part of the variants without activity.

B1: tRNA (parent)
chain: GUUCCGUUGGCGUAAUGGUAACGCGUCUCCCUCCUAAGGAGAAGACUGCGGGUUCGAGUCCCGUACGGAACG

Variants of: B1
Experiment: yeast fitness relative to wild type (ratio to wild type); higher = fitter; tRNA-Arg(CCU), competitive growth, 37 C, YPD
How it was run: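 Amplicons of the tRNA-Arg(CCU) gene were sequenced, 100-nucleotide paired-end, from the start population and from each end population of a pooled yeast competition. The competition, in six parallel replicates, lasted 24 hours in YPD at 37°C. Fitness relative to wild type was calculated from changes in genotype frequencies. Genotypes had to have ≥ 100 starting reads, and estimates < 0.5 were set to 0.5.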

Variant	yeast fitness
A40G A42U	0.71
A40G A42U C49A	≤ 0.5
A40G A43G C62G	≤ 0.5
A40G A43G G44C	≤ 0.5
A40G A43G G44C C66U	≤ 0.5
A40G A43U C55G	0.535
A40G A45C C49G G67C A69U	≤ 0.5
A40G A45G	0.849
A40G A45G G52A	≤ 0.5
A40G A45G U53A	≤ 0.5
A40G A45U	0.786
A40G A45U G56A	0.601
A40G A57C C62U	≤ 0.5
A40G A57G	0.969
A40G A57U C60U A70G	0.624
A40G A69C	0.861
A40G A70G	1.09
A40G A70U	0.891
A40G C46A C61U	0.782
A40G C46A C62U	0.734
A40G C46A G67A	0.563
A40G C46A G68C	0.633
A40G C46G	0.998
A40G C46G C60U	≤ 0.5

Variant	yeast fitness
A40G C46U	0.918
A40G C49G U53C A57C A69U	≤ 0.5
A40G C49U A65C	0.941
A40G C49U G67A	≤ 0.5
A40G C55A	0.626
A40G C55G	0.621
A40G C55U A65C	0.525
A40G C60G G63C	≤ 0.5
A40G C61G U64C	≤ 0.5
A40G C61U U64G A69U	≤ 0.5
A40G C62A A70C	0.595
A40G C62G	0.719
A40G C62U A69C	0.725
A40G C66A	0.694
A40G G41A	0.825
A40G G44A	0.717
A40G G44A A45U C49U	≤ 0.5
A40G G44A G63C	≤ 0.5
A40G G48A C66U	0.769
A40G G50A C61G	0.584
A40G G50A U54A	0.552
A40G G50C	0.649
A40G G50C A57C G58C	0.636
A40G G51C	0.664

Variant	yeast fitness
A40G G51C U59A C61A A69U	≤ 0.5
A40G G52A A65U	≤ 0.5
A40G G52A U53A C66U	≤ 0.5
A40G G52A U54G C61U	≤ 0.5
A40G G58A	0.857
A40G G58A A70C	0.593
A40G G58A A70U	0.61
A40G G58C	1.05
A40G G63A	0.819
A40G G67A	0.754
A40G G67C	0.956
A40G U47A	0.848
A40G U47A C66G	0.705
A40G U47C	0.788
A40G U47G	0.595
A40G U53A C55G	≤ 0.5
A40G U53C	0.827
A40G U53C C61A C62G	≤ 0.5
A40G U54A	0.551
A40G U54C	0.955
A40G U59C C60A U64A	≤ 0.5
A40U A42C	0.752
A40U A42C A45U U47C A65G	≤ 0.5
A40U A42C C55U	≤ 0.5

Variant	yeast fitness
A40U A42C C55U C62U	≤ 0.5
A40U A42C G44A G51A	≤ 0.5
A40U A42C G67A	0.534
A40U A42U A65C	0.747
A40U A42U C49G G51A C66A G68C	≤ 0.5
A40U A43C	1
A40U A43C A69U	0.851
A40U A43C G68A	0.605
A40U A43C U53C G68A	≤ 0.5
A40U A43G	0.788
A40U A43G C60G	≤ 0.5
A40U A43U	1.11
A40U A43U A70U	0.664
A40U A45U A57U	0.611
A40U A45U G48A C55U C66U	≤ 0.5
A40U A45U G63A	0.689
A40U A45U U53C	0.684
A40U A57C	0.744
A40U A57C G67A A69U	≤ 0.5
A40U A57G	0.881
A40U A57G U64G	≤ 0.5
A40U A65C	0.652
A40U A65U	0.868
A40U A69C	0.851

Variant	yeast fitness
A40U A69U	1.04
A40U A69U A70C	0.725
A40U C46U	1.08
A40U C49A	0.638
A40U C49G	0.811
A40U C49G G56C A69C	≤ 0.5
A40U C49U	0.856
A40U C55A A57U	≤ 0.5
A40U C55A G56C	≤ 0.5
A40U C55G	0.664
A40U C55U	0.795
A40U C55U A65C	≤ 0.5
A40U C55U G68A	≤ 0.5
A40U C61A	0.76
A40U G41A	0.71
A40U G44A C61A	0.511
A40U G48A	0.826
A40U G48C C49U	0.586
A40U G48C C55U C61G	0.522
A40U G48C G63A	0.602
A40U G51A	0.777
A40U G52A	0.704
A40U G56A	0.843
A40U G58A	0.92

Variant	yeast fitness
A40U G63C U64C	0.53
A40U G67C	0.755
A40U G68C	0.741
A40U U47A G58A	≤ 0.5
A40U U47A G58C	0.579
A40U U47C	0.869
A40U U47C C66A	0.611
A40U U54A A70U	0.548
A40U U54C A70U	0.695
A40U U59C	0.913
A40U U59G	0.815
G41A	1
G41A A42C G50C	0.622
G41A A42C G50C A70G	0.621
G41A A42U U59G	≤ 0.5
G41A A43C	0.843
G41A A43C C66U	0.517
G41A A43G C60G A65G	0.571
G41A A43U	0.788
G41A A43U G63A	≤ 0.5
G41A A45U	1.01
G41A A45U G56C	0.546
G41A A57C C62A	≤ 0.5
G41A A57G	0.828

Variant	yeast fitness
G41A A57U	0.759
G41A A65G	0.934
G41A A65G A70G	0.63
G41A A65U	0.722
G41A A69C	0.801
G41A A69U	0.914
G41A A70G	0.924
G41A C46A U47C	1.06
G41A C46U C49A	≤ 0.5
G41A C49A	0.663
G41A C49A C66A	≤ 0.5
G41A C49A G50C G68C	≤ 0.5
G41A C49G	0.655
G41A C49G A65G	0.546
G41A C49U	0.921
G41A C49U C60G A65G	0.635
G41A C55A U59A	0.613
G41A C55G	0.605
G41A C55U	0.885
G41A C60A	0.667
G41A C60A U64A	≤ 0.5
G41A C60G A65G	0.62
G41A C60G A65G G68A	≤ 0.5
G41A C60G A70G	0.542

Variant	yeast fitness
G41A C60G C61G C62U	0.682
G41A C60G C62A A65G	≤ 0.5
G41A C61G	0.685
G41A C61G C66U	≤ 0.5
G41A C66G	0.625
G41A G44C	0.671
G41A G48A	0.944
G41A G50A	0.807
G41A G51A	0.664
G41A G51A A70C	0.542
G41A G51A C60G A65G	≤ 0.5
G41A G51C	≤ 0.5
G41A G52A	0.79
G41A G52C	0.542
G41A G56C G63A U64C G67C	≤ 0.5
G41A G58C	0.929
G41A G63A A70C	0.753
G41A G63C C66A	≤ 0.5
G41A G67A	0.663
G41A G68C	0.775
G41A U47A A70G	0.571
G41A U47A G48C	0.6
G41A U47C C61G C62U	≤ 0.5
G41A U47C C62U	≤ 0.5

Variant	yeast fitness
G41A U47C U53A	≤ 0.5
G41A U47G	0.655
G41A U53A C61A G68C	0.584
G41A U53C	0.626
G41A U54C	0.814
G41A U59A	0.826
G41A U59A A65C G67U	≤ 0.5
G41A U59G	0.822
G41A U64C	1.07
G41A U64C A65C	≤ 0.5
G41C	0.967
G41C A42G	0.804
G41C A42G G51A G68C	≤ 0.5
G41C A42U U64C	0.82
G41C A43G	0.898
G41C A43G U54A	0.564
G41C A43U	0.957
G41C A45G	0.778
G41C A45U	0.778
G41C A45U C55U	≤ 0.5
G41C A45U G67C	0.607
G41C A65G	0.905
G41C A65U	0.858
G41C A69C	0.858

Variant	yeast fitness
G41C A69U	0.813
G41C A70C	0.858
G41C A70G	0.829
G41C A70U	0.88
G41C C46A	0.982
G41C C46A C62G	0.551
G41C C49G	0.702
G41C C49U	0.894
G41C C55A A69C	0.529
G41C C55A C66U A69C	≤ 0.5
G41C C55G	0.621
G41C C55G C66G	≤ 0.5
G41C C55U G67C	≤ 0.5
G41C C60G G68A	≤ 0.5
G41C C60U G67A	≤ 0.5
G41C C61A	0.593
G41C C61U	0.857
G41C C61U G67A	≤ 0.5
G41C C62A G68C	≤ 0.5
G41C C62U	0.802
G41C C66U	0.83
G41C G48A C66A	0.583
G41C G50A	0.703
G41C G50C	0.695

Variant	yeast fitness
G41C G50C C60U	≤ 0.5
G41C G51A	0.844
G41C G56A A65G C66U	≤ 0.5
G41C G58A	0.948
G41C G58C	0.762
G41C G63A	0.852
G41C G63C	0.727
G41C U47A	0.654
G41C U47C	0.937
G41C U54C	0.889
G41C U54G	≤ 0.5
G41C U59A C61A C66U G68C	≤ 0.5
G41C U59C	0.933
G41C U64A	0.67
G41C U64C	0.896
G41U	0.988
G41U A69U	0.845
G41U C66U	0.845
G41U G51C	0.565
G41U G52C	0.584
A42C A43C	1.02
A42C A43C A65G	1.09
A42C A43C A69U	0.819
A42C A43C C49U A70C	0.585

Variant	yeast fitness
A42C A43C C60G C61G C62U	≤ 0.5
A42C A43G	0.885
A42C A43G C55G G68C	≤ 0.5
A42C A43G G63A	0.599
A42C A43U	0.779
A42C A45C	0.854
A42C A45C G48A G58A C61U A70G	≤ 0.5
A42C A45C G52C A69U	≤ 0.5
A42C A57G	0.749
A42C A57G C61U	≤ 0.5
A42C A57U C61U	≤ 0.5
A42C A65C	0.942
A42C A65G	0.922
A42C A65U	0.784
A42C A65U C66U	0.558
A42C A69C	0.939
A42C A70C	1.02
A42C A70G	0.87
A42C C46G A65U G67C	≤ 0.5
A42C C46G G52A	≤ 0.5
A42C C46G G67C	0.612
A42C C46U	0.969
A42C C49A	0.62
A42C C49A G67C	≤ 0.5

Variant	yeast fitness
A42C C49G	0.759
A42C C55A U59C	0.661
A42C C55U C62U	0.509
A42C C55U C66U	0.504
A42C C60A	0.672
A42C C60G	0.608
A42C C61G	0.721
A42C C62A C66G	≤ 0.5
A42C C62G	0.704
A42C C62G A65C	0.544
A42C C62G G67C	≤ 0.5
A42C C66A	0.688
A42C C66G	0.684
A42C G44A U53A	≤ 0.5
A42C G48A	1.07
A42C G48A C62U	1.03
A42C G48C	0.763
A42C G48C C49A	≤ 0.5
A42C G50A	0.745
A42C G50C C66U	0.534
A42C G50C G56A	≤ 0.5
A42C G50U	0.781
A42C G51A A65U G68A	≤ 0.5
A42C G51C	0.553

Variant	yeast fitness
A42C G52A	0.676
A42C G52A G56C	≤ 0.5
A42C G56C	0.649
A42C G58C	0.975
A42C G63A	0.818
A42C G63U	0.72
A42C G67C	0.829
A42C G67C A70U	0.505
A42C G67U	0.811
A42C G68C	0.657
A42C G68C A69U	≤ 0.5
A42C U47A G52A	≤ 0.5
A42C U47C	1.09
A42C U47G C49U	≤ 0.5
A42C U53A	0.626
A42C U59C	0.901
A42C U64C	0.882
A42C U64C A70U	1.12
A42G A43C A69G	0.835
A42G A43C A70U	0.745
A42G A43G	0.766
A42G A43G A45U	0.722
